Laboratory results from ChEMBL document CHEMBL1124759, “Fluoronaphthyridines and quinolones as antibacterial agents. 2. Synthesis and structure-activity relationships of new 1-tert-butyl 7-substituted derivatives” (J Med Chem, 1990).
Converted amounts (≈) assume the structure as drawn.

Tests used:
Escherichia coli [1] = experiment: In vitro minimum inhibitory concentration (MIC) against Escherichia coli A 15119 at 37 degrees Celsius for 18 h.; type: functional
Summary of the method: (§1)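 Two-fold serial broth dilution in nutrient broth. Inoculum adjusted to 10^6 cfu/mL. Compounds tested from 0.0005 to 250 µg/mL.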

Morganella morganii = experiment: In vitro minimum inhibitory concentration (MIC) against Morganella morganii A 15153 at 37 degrees C for 18 h.; type: functional; summary of the method: as §1
Pseudomonas aeruginosa [2] = experiment: In vitro minimum inhibitory concentration (MIC) against Pseudomonas aeruginosa A 9843 at 37 degree C for 18 h; type: functional; summary of the method: as §1
Enterococcus faecalis = experiment: In vitro minimum inhibitory concentration (MIC) against Enterococcus faecalis A 9808 at 37 degrees C for 18 h.; type: functional; summary of the method: as §1
Staphylococcus aureus [3] = experiment: In vitro minimum inhibitory concentration (MIC) against Staphylococcus aureus Smith A 9537 at 37 degrees C for 18 hr; type: functional; summary of the method: as §1
Serratia marcescens = experiment: In vitro minimum inhibitory concentration (MIC) against Serratia marcescens A 20019 at 37 degrees C for 18 hr; type: functional; summary of the method: as §1
Enterococcus faecium = experiment: In vitro minimum inhibitory concentration (MIC) against Enterococcus faecium A 24885 at 37 degrees C for 18 h.; type: functional; summary of the method: as §1
Enterobacter cloacae = experiment: In vitro minimum inhibitory concentration (MIC) against Enterobacter cloacae A 9656 at 37 degrees C for 18 h.; type: functional
Klebsiella pneumoniae [4] = experiment: In vitro minimum inhibitory concentration (MIC) against Klebsiella pneumoniae A 9664 at 37 degrees C for 18 h.; type: functional; summary of the method: as §1
Escherichia coli [5] = experiment: In vitro minimum inhibitory concentration (MIC) against Escherichia coli A 15119 at 37 degrees C for 18 h.; type: functional; summary of the method: as §1
Escherichia coli [6] = experiment: Efficacy on systematic infections against Escherichia coli A 15119 after oral administration in mice; type: functional; conditions: read-out: PD50
Summary of the method: (§2)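 Mice given compound orally after lethal systemic infection. Read-out is the oral dose protecting 50% of mice from death (PD50), reported in mg/kg.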

Pseudomonas aeruginosa [7] = experiment: Efficacy on systematic infections against Pseudomonas aeruginosa A 9843 after oral administration in mice; type: functional; conditions: read-out: PD50; summary of the method: as §2
Klebsiella pneumoniae [8] = experiment: Efficacy on systematic infections against Klebsiella pneumoniae A 9664 after oral administration in mice; type: functional; conditions: read-out: PD50; summary of the method: as §2
Staphylococcus aureus [9] = experiment: Efficacy on systematic infections against Staphylococcus aureus Smith A 9537 after oral administration in mice; type: functional; conditions: read-out: PD50; summary of the method: as §2
[10] = Tested for aqueous solubility; conditions: aqueous medium
Canis familiaris = species: Canis familiaris; conditions: dog, in vivo, po, 25 mg/kg
Pseudomonas aeruginosa [11] = experiment: In vitro minimum inhibitory concentration (MIC) against Pseudomonas aeruginosa A 9843 at 37 degrees C for 18 h; type: functional; summary of the method: as §1
Staphylococcus aureus [12] = experiment: Efficacy on systematic infections against Staphylococcus aureus A 9537 after oral administration in mice; type: functional; conditions: read-out: PD50; summary of the method: as §2
Klebsiella pneumoniae [13] = experiment: In vitro minimum inhibitory concentration (MIC) against Klebsiella pneumoniae A 9664 at 37 degrees Celsius for 18 h.; type: functional; summary of the method: as §1
Pseudomonas aeruginosa [14] = experiment: In vitro minimum inhibitory concentration (MIC) against Pseudomonas aeruginosa A 9843 at 37 degrees Celsius for 18 h; type: functional; summary of the method: as §1

SMILES | MIC (Escherichia coli [1]) | MIC (Morganella morganii) | MIC (Pseudomonas aeruginosa [2]) | MIC (Enterococcus faecalis) | MIC (Staphylococcus aureus [3]) | MIC (Serratia marcescens) | MIC (Enterococcus faecium) | MIC (Enterobacter cloacae) | MIC (Klebsiella pneumoniae [4]) | MIC (Escherichia coli [5]) | ED50 (Escherichia coli [6]) | ED50 (Pseudomonas aeruginosa [7]) | ED50 (Klebsiella pneumoniae [8]) | ED50 (Staphylococcus aureus [9]) | solubility [10] | AUC (Canis familiaris) | MIC (Pseudomonas aeruginosa [11]) | ED50 (Staphylococcus aureus [12]) | MIC (Klebsiella pneumoniae [13]) | MIC (Pseudomonas aeruginosa [14])
CN1C2CCC1CN(c1cc3c(cc1F)c(=O)c(C(=O)O)cn3C(C)(C)C)C2.Cl | 0.5 µg/mL | 1 µg/mL | 4 µg/mL | 2 µg/mL | 0.13 µg/mL | 0.5 µg/mL | 8 µg/mL | 0.13 µg/mL | 0.13 µg/mL |  |  |  |  |  |  |  |  |  |  | 
CCn1cc(C(=O)O)c(=O)c2cc(F)c(N3CCNCC3)cc21 [NORFLOXACIN] |  | 0.015 µg/mL (≈ 0.047 µM) | 0.5 µg/mL (≈ 1.57 µM) | 4 µg/mL (≈ 12.5 µM) | 0.25 µg/mL (≈ 0.783 µM) | 0.13 µg/mL (≈ 0.407 µM) | 8 µg/mL (≈ 25.1 µM) | 0.06 µg/mL (≈ 0.188 µM) | 0.03 µg/mL (≈ 0.0939 µM) | 0.13 µg/mL (≈ 0.407 µM) | 13 mg/kg | 12.6 mg/kg | 8 mg/kg | 1.9 mg/kg |  |  |  |  |  | 
CC(C)(C)n1cc(C(=O)O)c(=O)c2cc(F)c(N3CCNCC3)nc21 |  | 0.25 µg/mL (≈ 0.718 µM) |  | 0.5 µg/mL (≈ 1.44 µM) | 0.06 µg/mL (≈ 0.172 µM) | 0.25 µg/mL (≈ 0.718 µM) | 8 µg/mL (≈ 23 µM) | 0.06 µg/mL (≈ 0.172 µM) | 0.13 µg/mL (≈ 0.373 µM) | 0.015 µg/mL (≈ 0.0431 µM) | 4.7 mg/kg | 10.9 mg/kg | 4.8 mg/kg |  | 820 µg/mL (≈ 2350 µM) | 50000 ng·h/mL | 1 µg/mL (≈ 2.87 µM) | 1.1 mg/kg |  | 
CC(C)(C)n1cc(C(=O)O)c(=O)c2cc(F)c(N3CCNC(CF)C3)nc21.CS(=O)(=O)O (stereo not given) |  | 1 µg/mL | 4 µg/mL | 4 µg/mL | 0.13 µg/mL | 1 µg/mL | 16 µg/mL | 0.06 µg/mL |  | 0.13 µg/mL |  |  |  |  |  |  |  |  | 0.13 µg/mL | 
O=C(O)c1cn(C2CC2)c2cc(N3CCNCC3)c(F)cc2c1=O [CIPROFLOXACIN] |  | 0.015 µg/mL (≈ 0.0453 µM) | 0.13 µg/mL (≈ 0.392 µM) | 0.5 µg/mL (≈ 1.51 µM) | 0.13 µg/mL (≈ 0.392 µM) | 0.3 µg/mL (≈ 0.905 µM) | 4 µg/mL (≈ 12.1 µM) |  | 0.03 µg/mL (≈ 0.0905 µM) |  | 1 mg/kg | 2.6 mg/kg | 1.5 mg/kg | 3.4 mg/kg |  |  |  |  |  | 
CS(=O)(=O)O.C[C@H]1CN(c2nc3c(cc2F)c(=O)c(C(=O)O)cn3C(C)(C)C)C[C@@H]1N |  | 0.13 µg/mL | 0.25 µg/mL | 0.06 µg/mL | 0.008 µg/mL | 0.13 µg/mL | 0.5 µg/mL | 0.015 µg/mL |  | 0.015 µg/mL | 2.4 mg/kg | 6.3 mg/kg | 6.3 mg/kg |  |  |  |  | 1.6 mg/kg | 0.06 µg/mL | 
CC1(N)CCN(c2cc3c(cc2F)c(=O)c(C(=O)O)cn3C(C)(C)C)C1 (stereo not given) |  | 1 µg/mL (≈ 2.77 µM) |  | 0.5 µg/mL (≈ 1.38 µM) | 0.06 µg/mL (≈ 0.166 µM) | 2 µg/mL (≈ 5.53 µM) | 4 µg/mL (≈ 11.1 µM) | 0.5 µg/mL (≈ 1.38 µM) | 0.25 µg/mL (≈ 0.692 µM) | 0.5 µg/mL (≈ 1.38 µM) |  |  |  |  |  |  |  |  |  | 2 µg/mL (≈ 5.53 µM)
CC(C)(C)n1cc(C(=O)O)c(=O)c2cc(F)c(N3C[C@@H](N)[C@@H](F)C3)nc21.CS(=O)(=O)O | 0.25 µg/mL | 0.5 µg/mL | 2 µg/mL | 0.5 µg/mL | 0.015 µg/mL | 0.5 µg/mL | 4 µg/mL | 0.25 µg/mL | 0.06 µg/mL |  |  |  |  |  |  |  |  |  |  | 
CC(C)(C)n1cc(C(=O)O)c(=O)c2cc(F)c(N3CCNCC3)cc21 |  | 0.25 µg/mL (≈ 0.72 µM) |  | 1 µg/mL (≈ 2.88 µM) | 0.06 µg/mL (≈ 0.173 µM) | 0.5 µg/mL (≈ 1.44 µM) | 4 µg/mL (≈ 11.5 µM) | 0.13 µg/mL (≈ 0.374 µM) | 0.13 µg/mL (≈ 0.374 µM) | 0.06 µg/mL (≈ 0.173 µM) | 21.7 mg/kg | 29 mg/kg | 10.3 mg/kg |  | 130 µg/mL (≈ 374 µM) |  | 0.5 µg/mL (≈ 1.44 µM) | 2.4 mg/kg |  | 
CC1(N)CCN(c2nc3c(cc2F)c(=O)c(C(=O)O)cn3C(C)(C)C)C1 (stereo not given) |  | 0.5 µg/mL (≈ 1.38 µM) |  | 0.5 µg/mL (≈ 1.38 µM) | 0.015 µg/mL (≈ 0.0414 µM) | 0.5 µg/mL (≈ 1.38 µM) | 4 µg/mL (≈ 11 µM) | 0.13 µg/mL (≈ 0.359 µM) | 0.06 µg/mL (≈ 0.166 µM) | 0.06 µg/mL (≈ 0.166 µM) |  |  |  |  |  |  |  |  |  | 2 µg/mL (≈ 5.52 µM)
CCNCC1CCN(c2nc3c(cc2F)c(=O)c(C(=O)O)cn3C(C)(C)C)C1 (stereo not given) |  | 1 µg/mL (≈ 2.56 µM) |  | 2 µg/mL (≈ 5.12 µM) | 0.13 µg/mL (≈ 0.333 µM) | 1 µg/mL (≈ 2.56 µM) | 8 µg/mL (≈ 20.5 µM) | 0.25 µg/mL (≈ 0.64 µM) | 0.25 µg/mL (≈ 0.64 µM) | 0.13 µg/mL (≈ 0.333 µM) |  |  |  |  |  |  |  |  |  | 2 µg/mL (≈ 5.12 µM)
